How the values were obtained:
[1] = tested on: Human immunodeficiency virus 1; experiment: Antiviral activity against HIV1 3B infected in human MT4 cells assessed as inhibition of virus-induced cytopathic effect by MTT assay; type: functional, organism-based; conditions: Human immunodeficiency virus 1, 3B
How it was run: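 MT-4 cells infected with 100-300 CCID50 of HIV-1 IIIB (dose titrated in MT-4 cells) in the presence of 5-fold serial drug dilutions. Protection from virus-induced cytopathic effect read by MTT reduction to formazan, measured spectrophotometrically.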

[2] = molecular target: Human immunodeficiency virus type 1 reverse transcriptase (Human immunodeficiency virus 1, UniProt Q72547); experiment: Inhibition of recombinant HIV-1 reverse transcriptase RNase H domain after 10 mins
How it was run: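 Recombinant HIV-1 RT (4.5 pmol) preincubated with compound 10 min at 37 °C. Then added: 3H-RNA/DNA duplex (E. coli RNA polymerase transcript of calf thymus ssDNA, 20,000 cpm) in 50 mM Tris-HCl pH 8.0, 10 mM DTT, 6 mM MgCl2, 80 mM KCl; 10 min at 37 °C. Stopped with cold 10% TCA/0.1 M pyrophosphate; filter-bound radioactivity counted.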

[3] = Cytotoxicity against human MT4 cells by MTT assay; type: cell-based
[4] = molecular target: Human immunodeficiency virus type 1 integrase (Human immunodeficiency virus 1, UniProt Q7ZJM1); experiment: Inhibition of HIV-1 integrase after 1 hr by immunosorbent assay
Human immunodeficiency virus type 1 integrase, sequence (Q7ZJM1 whole entry): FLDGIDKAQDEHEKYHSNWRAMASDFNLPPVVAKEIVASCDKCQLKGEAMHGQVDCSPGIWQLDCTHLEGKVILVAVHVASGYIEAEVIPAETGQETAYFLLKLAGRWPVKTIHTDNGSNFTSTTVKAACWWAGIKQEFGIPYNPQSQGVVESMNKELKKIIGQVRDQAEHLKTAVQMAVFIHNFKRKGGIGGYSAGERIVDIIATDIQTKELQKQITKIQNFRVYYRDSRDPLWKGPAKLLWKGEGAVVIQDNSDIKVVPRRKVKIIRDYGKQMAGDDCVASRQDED
How it was run: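 Overall integration ELISA. Substrate is annealed oligos (7 nM), one 3'-biotin-labelled and one 5'-digoxigenin-labelled, with integrase at […] as written. Reaction 1 h at 37 °C, then immunodetection on avidin-coated plates. IC50 is the mean ± SD of at least three independent experiments.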

[5] = tested on: Human immunodeficiency virus 1; experiment: Selectivity ratio of IC50 for recombinant HIV-1 reverse transcriptase RNase H domain to IC50 for HIV-1 integrase

SMILES	IC50 ([2]; read-out: IC50) [µM]	IC50 [4] [µM]	Ratio IC50 [5]	EC50 [1] [µM]	CC50 [3] [µM]	IC50 [2]
CCCC1C(=O)N(O)C(=O)c2ccccc21 (centres undefined)	46.8	21.1		> 25.4	25.4	
CCCCCCCc1c(O)n(O)c(=O)c2ccccc12	45	113	0.4			
CCCCCCC1C(=O)N(O)C(=O)c2ccccc21 (centres undefined)	38	11.4		> 4.4	4.4	
O=C1c2ccccc2C(CCCc2ccccc2)C(=O)N1O (centres undefined)	66.8	2.6		> 5.2	5.2	
O=C1c2ccccc2C(Cc2ccc(C(F)(F)F)cc2)C(=O)N1O (centres undefined)	42.7	23.2		> 6	6	
O=C1c2ccccc2C(CCc2ccccc2)C(=O)N1O (centres undefined)		27.8		> 30	30	Not Active
Cc1ccc(CC2C(=O)N(O)C(=O)c3ccccc32)cc1 (centres undefined)	80	3.4		> 5.5	5.5	
CCC1C(=O)N(O)C(=O)c2ccccc21 (centres undefined)	70	15.7		> 250	250	
O=C1c2ccccc2C(Cc2ccccc2)C(=O)N1O (centres undefined)		37.7		> 95	95	Not Active
CC1C(=O)N(O)C(=O)c2ccccc21 (centres undefined)	38.8	3.3		> 250	250	

Further lines, with some results ahead:

IC50 ([2]; read-out: IC50) [µM]	IC50 [4] [µM]	Ratio IC50 [5]	SMILES	EC50 [1] [µM]	CC50 [3] [µM]	IC50 [2]
18.5	35.5		CC(C)C1C(=O)N(O)C(=O)c2ccccc21 (centres undefined)	> 122	122	
33.6	1.35		CCCCCC1C(=O)N(O)C(=O)c2ccccc21 (centres undefined)	> 98.3	98.3	
7.8	45.4		CCCCCCc1c(O)n(O)c(=O)c2ccccc12	> 128	128	
14.9	39.9		O=c1c2ccccc2c(Cc2ccccc2)c(O)n1O	> 88	88	
13.2	40.2		CCCCC1C(=O)N(O)C(=O)c2ccccc21 (centres undefined)	> 25.4	25.4	
